Experimental data of several laboratories.
Compare with care: the assays were run in different laboratories.
Observed: cell growth or viability

Structure (SMILES)	cell line	test	conditions	IC50
COc1nnc2ccc(N3CCC(c4ccc(OCCN5CCN(C)C(=O)[C@H]5C)cc4)CC3)nn12	MP41	ATP luminescence	72 h	90.4 nM
COc1cc(C(=O)c2nc(-c3cccc4cc[nH]c34)c[nH]2)cc(OC)c1OC	M14	MTS	72 h	27.3 nM
FC(F)(F)c1cc(OCc2cc(-c3ccc(Cl)cc3Cl)no2)c2ccccc2n1	HL-60	MTS	72 h	> 100000 nM
CC(=O)O[C@@]12CO[C@@H]1C[C@H](O)[C@@]1(C)C(=O)[C@H](O)C3=C(C)[C@@H](OC(=O)[C@H](O)[C@@H](NC(=O)OC(C)(C)C)c4ccccc4)C[C@@](O)([C@@H](OC(=O)c4ccccc4)[C@H]21)C3(C)C	SK-BR-3	MTT	24 h	> 50 µg/mL
O=C(NO)c1ccc(Cn2cnc3c(Nc4cccc([N+](=O)[O-])c4)ncnc32)cc1	U-266	MTT	72 h	310 nM
CC(=O)O[C@H]1C(=O)[C@@]2(C)[C@H]([C@H](OC(=O)c3ccccc3)[C@]3(O)C[C@H](OC(=O)[C@H](O)[C@@H](NC(=O)c4ccccc4)c4ccccc4)C(C)=C1C3(C)C)[C@]1(OC(C)=O)CO[C@@H]1C[C@@H]2O	M14	MTS	72 h	0.2 nM
O=c1cc(OCc2cc(-c3ccccn3)no2)c2ccccc2o1	HL-60	MTS	72 h	> 100000 nM
COc1ccccc1-n1cc(CNC(=O)[C@@]2(C)[C@H](O)CC[C@@]3(C)[C@H]2CC[C@]2(C)[C@@H]3C(=O)C[C@@H]3[C@@H]4[C@@H](C)[C@H](C)CC[C@]4(C)CC[C@]32C)nn1	HDF	MTT	24 h	105000 nM
CC1CCC(C(C)C)C(OC2=C(Cl)C(=O)c3ccccc3C2=O)C1 (stereo not drawn)	SK-BR-3	MTT	24 h	4 µg/mL
Nc1ccccc1NC(=O)c1ccc(Cn2cnc3c(Nc4ccc(Cl)cc4)ncnc32)cc1	HL-60	MTT	72 h	1110 nM
COc1cccc2c1C(=O)c1c(O)c3c(c(O)c1C2=O)C[C@@](O)(C(=O)CO)C[C@@H]3O[C@H]1C[C@H](N)[C@H](O)[C@H](C)O1	CHO-K1	ATP luminescence	72 h	340 nM
Nc1ccn([C@@H]2O[C@H](CO)[C@@H](O)C2(F)F)c(=O)n1	MP41	ATP luminescence	72 h	76.9 nM
NC1=NN(c2ccc([N+](=O)[O-])cc2[N+](=O)[O-])C(=O)C1N=Nc1ccccc1C(=O)O (stereo not drawn)	Vero	MTT	72 h	54400 nM
COc1cc([C@@H]2c3cc4c(cc3[C@H](O)[C@H]3COC(=O)[C@H]23)OCO4)cc(OC)c1OC	MP41	ATP luminescence	72 h	6.49 nM
CO[C@H]1[C@H](O[C@H]([C@H]2O[C@@H](n3ccc(=O)[nH]c3=O)[C@H](O)[C@@H]2O)[C@H](NCCCNC(=O)[C@@H](NC(=O)[C@@H](NC(=O)N[C@H](C(=O)O)C(C)C)[C@@H]2CCN=C(N)N2)[C@@H](O)C(C)C)C(=O)O)O[C@H](CN)[C@H]1O	SK-BR-3	WST-1	–	> 35000 nM
COc1cc(C(=O)c2nc(-c3cccc4[nH]ccc34)c(C)[nH]2)cc(OC)c1OC	M14	MTS	72 h	17.2 nM
C[C@H]1[C@H](C)CC[C@]2(C)CC[C@]3(C)C(=CC(=O)[C@@H]4[C@@]5(C)CC[C@@H](O)[C@](C)(C(=O)NCc6cn(-c7ccc(Cl)cc7)nn6)[C@@H]5CC[C@]43C)[C@H]12	HDF	MTT	24 h	191000 nM
Nc1ccccc1NC(=O)c1ccc(Cn2cnc3c(Nc4ccc(Br)cc4F)ncnc32)cc1	U-266	MTT	72 h	460 nM
Cc1sc2c(c1C)C(c1ccc(Cl)cc1)=N[C@@H](CC(=O)NCCCCNC(=O)COc1cccc3c1C(=O)N(C1CCC(=O)NC1=O)C3=O)c1nnc(C)n1-2 (stereo partly drawn)	SK-BR-3	CCK-8	72 h	> 10000 nM
CC(=O)N1c2ccc(-c3ccc(C(=O)O)cc3)cc2[C@H](Nc2ccc(Cl)cc2)C[C@@H]1C	MP41	ATP luminescence	72 h	154 nM

Structure (SMILES)	cell line	test	conditions	IC50
C/C(=N/NC(=O)c1cn(-c2ccccc2)nc1-c1ccc(C)cc1)c1c(O)cc(C)oc1=O	Vero	MTT	48 h	216000 nM
COc1cc(C(=O)c2nc(-c3cccc4[nH]ccc34)cs2)cc(OC)c1OC	M14	MTS	72 h	4.5 nM
O=[N+]([O-])c1ccc(Sc2cccc[n+]2[O-])c2nonc12	MP41	ATP luminescence	72 h	2590 nM
C[C@H]1[C@H](C)CC[C@]2(C)CC[C@]3(C)C(=CC(=O)[C@@H]4[C@@]5(C)CC[C@@H](O)[C@](C)(C(=O)NCc6cn(-c7cccc(C(F)(F)F)c7)nn6)[C@@H]5CC[C@]43C)[C@H]12	HDF	MTT	24 h	116000 nM
CCCNC(=S)N/N=C/c1cccc2cc3ccccc3nc12	SK-BR-3	MTT	48 h	> 50000 nM
C[C@H]1[C@H](C)CC[C@]2(C)CC[C@]3(C)C(=CC(=O)[C@@H]4[C@@]5(C)CC[C@@H](O)[C@](C)(C(=O)NCc6cn(-c7cccc(Br)c7)nn6)[C@@H]5CC[C@]43C)[C@H]12	HDF	MTT	24 h	121000 nM
Clc1ccc(-c2cc(CNc3cccc4cccnc34)on2)c(Cl)c1	HL-60	MTS	72 h	67100 nM
CNC(=S)N/N=C/c1cccc2cc3ccccc3nc12	SK-BR-3	MTT	48 h	41800 nM
C[C@H]1[C@H](C)CC[C@]2(C)CC[C@]3(C)C(=CC(=O)[C@@H]4[C@@]5(C)CC[C@@H](O)[C@](C)(C(=O)NCc6cn(-c7ccc(Br)cc7)nn6)[C@@H]5CC[C@]43C)[C@H]12	HDF	MTT	24 h	117000 nM
FC(F)(F)c1ccc(-c2cc(COc3cc(C(F)(F)F)nc4ccccc34)on2)cc1	HL-60	MTS	72 h	> 100000 nM
COc1cccc(NC(=S)N/N=C/c2cccc3cc4ccccc4nc23)c1	SK-BR-3	MTT	48 h	> 50000 nM
O=C(NO)c1ccc(Cn2cnc3c(Nc4ccc(Cl)cc4)ncnc32)cc1	U-266	MTT	72 h	630 nM
COc1cc(C(=O)c2nc(-c3cccc4c3CCN4)c[nH]2)cc(OC)c1OC	M14	MTS	72 h	43.4 nM
Cc1noc(C)c1-c1cc(C(O)(c2ccccn2)c2ccccn2)c2nc(C3CC3)[nH]c2c1	MP41	ATP luminescence	72 h	104 nM
O=c1cc(OCc2cc(-c3ccc(Cl)cc3Cl)no2)c2ccccc2o1	HL-60	MTS	72 h	> 100000 nM
COc1cc(C(=O)c2nc(-c3ccnc4[nH]ccc34)c[nH]2)cc(OC)c1OC	M14	MTS	72 h	15.8 nM
O=[N+]([O-])c1ccc(NC(=S)N/N=C/c2cccc3cc4ccccc4nc23)cc1	SK-BR-3	MTT	48 h	> 50000 nM
COc1cc(C(=O)c2nc(-c3cccc4[nH]ccc34)c[nH]2)cc2c1OC=CO2	M14	MTS	72 h	7.3 nM
C[C@H]1COCCN1c1nc(N2CCOC[C@@H]2C)c2ccc(-c3cccc(C(=O)NCCOCCOCCOCCONC(=O)c4ccc(F)c(F)c4Nc4ccc(I)cc4F)c3)nc2n1	D54	WST-1	72 h	22800 nM
